Results from ChEMBL document CHEMBL3868583, “6-Aryl substituted 4-(4-cyanomethyl) phenylamino quinazolines as a new class of isoform-selective PI3K-alpha inhibitors” (Eur J Med Chem, 2016).

Tests used:
Mus musculus [1] = test: Toxicity in Swiss mouse implanted with Swiss mouse EAT cells assessed as body weight at 22 mg/kg, ip administered for 1 to 9 days measured on day 5 (reference value: 22.6 g); assay type: organism-based; conditions: in vivo
Summary of the method: (§1)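 EAC cells harvested from 8–10-day ascitic Swiss mice; 1×10^7 cells injected intramuscularly into right thigh of Swiss male mice on day 0. Randomized next day: treated n=7, saline control n=10 (0.2 ml i.p.). Dosing i.p. days 1–9. […] Body weight and mortality tracked.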

Mus musculus [2] = test: Toxicity in Swiss mouse implanted with Swiss mouse EAT cells assessed as body weight at 22 mg/kg, ip administered for 1 to 9 days measured on day 9 (reference value: 22.8 g); assay type: organism-based; conditions: in vivo; summary of the method: as §1
Mus musculus [3] = test: Toxicity in Swiss mouse implanted with Swiss mouse EAC cells assessed as body weight at 20 mg/kg, ip administered for 1 to 9 days measured on day 5 (reference value: 26.2 g); assay type: organism-based, Ehrlich; conditions: in vivo
Summary of the method: (§2)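 1×10^7 EAC cells injected intraperitoneally into Swiss mice on day 0. Mice randomized next day: treated groups n=7, saline control n=10 (0.2 ml i.p.). Dosing i.p. days 1–9. Sacrifice on day 12; ascitic fluid collected from the peritoneal cavity. % tumor growth inhibition from total tumor cell count versus control. Body weight and mortality tracked.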

Mus musculus [4] = test: Toxicity in Swiss mouse implanted with Swiss mouse EAC cells assessed as body weight at 20 mg/kg, ip administered for 1 to 9 days measured on day 9 (reference value: 27.7 g); assay type: organism-based, Ehrlich; conditions: in vivo; summary of the method: as §2
Mus musculus [5] = test: Toxicity in Swiss mouse implanted with Swiss mouse EAT cells assessed as body weight at 22 mg/kg, ip administered for 1 to 9 days measured on day 13 (reference value: 24.1 g); assay type: organism-based; conditions: in vivo; summary of the method: as §1
Mus musculus [6] = test: Toxicity in Swiss mouse implanted with Swiss mouse EAC cells assessed as mortality at 20 mg/kg, ip administered for 1 to 9 days measured on day 12; assay type: organism-based, Ehrlich; conditions: in vivo; summary of the method: as §2
Mus musculus [7] = test: Toxicity in Swiss mouse implanted with Swiss mouse EAC cells assessed as body weight at 20 mg/kg, ip administered for 1 to 9 days measured on day 1 (reference value: 22.8 g); assay type: organism-based, Ehrlich; conditions: in vivo; summary of the method: as §2
[8] = Anticancer activity against Swiss mouse EAC cells implanted in Swiss mouse assessed as tumor growth inhibition at 20 mg/kg, ip administered for 1 to 9 days measured on day 12 relative to control; assay type: functional; conditions: Ehrlich, read-out: TGI; summary of the method: as §2
Mus musculus [9] = test: Toxicity in Swiss mouse implanted with Swiss mouse EAT cells assessed as mortality at 22 mg/kg, ip administered for 1 to 9 days measured on day 9 and 13; assay type: organism-based; conditions: in vivo; summary of the method: as §1
Mus musculus [10] = test: Toxicity in Swiss mouse implanted with Swiss mouse EAT cells assessed as body weight at 22 mg/kg, ip administered for 1 to 9 days measured on day 1 (reference value: 21.6 g); assay type: organism-based; conditions: in vivo; summary of the method: as §1
Mus musculus [11] = test: Toxicity in Swiss mouse implanted with Swiss mouse EAC cells assessed as body weight at 20 mg/kg, ip administered for 1 to 9 days measured on day 12 (reference value: 28.4 g); assay type: organism-based, Ehrlich; conditions: in vivo; summary of the method: as §2
[12] = Anticancer activity against Swiss mouse EAT cells implanted in Swiss mouse assessed as tumor growth inhibition at 22 mg/kg, ip administered for 1 to 9 days measured on day 13 relative to control; assay type: functional; conditions: read-out: TGI

**Q.** With O=c1[nH]cc(F)c(=O)[nH]1 [FLUOROURACIL] as the compound, how does the Activity (Mus musculus [1]) read?
**A.** The Activity was 20.85 g.

**Q.** And the Activity (Mus musculus [2])?
**A.** Its Activity is 21 g.

**Q.** What about the Activity (Mus musculus [3]) of the same compound?
**A.** Its Activity is 22 g.

**Q.** What about the Activity (Mus musculus [4]) of the same compound?
**A.** The Activity was 21.28 g.

**Q.** What about the Activity (Mus musculus [5]) of the same compound?
**A.** The Activity was 22.14 g.

**Q.** And the Activity (Mus musculus [6])?
**A.** Its Activity is “Non-Toxic”.

**Q.** What about the Activity (Mus musculus [7]) of the same compound?
**A.** The Activity was 21.42 g.

**Q.** What about the inhibition in vivo at 20 mg/kg [8] of the same compound?
**A.** Its inhibition in vivo at 20 mg/kg is 96.9%.

**Q.** And the Activity (Mus musculus [9])?
**A.** Its Activity is “Non-Toxic”.

**Q.** What about the Activity (Mus musculus [10]) of the same compound?
**A.** Its Activity is 20.14 g.

**Q.** What about the Activity (Mus musculus [11]) of the same compound?
**A.** Its Activity is 20.42 g.

**Q.** And the inhibition in vivo at 22 mg/kg [12]?
**A.** The inhibition in vivo at 22 mg/kg was 50%.
